Measured values pooled from the literature.
Compare with care: the assays were run in different laboratories.
Route: oral

| SMILES | species | sample | dose | notes | bioavailability [%] |
| --- | --- | --- | --- | --- | --- |
| OCc1ccc(-c2nn(Cc3ccccc3)c3ccccc23)o1 | male CD-1 mouse | plasma | 10 mg/kg | – | 11 |
| C=CCn1c(=O)c2cnc(Nc3ccc(N4CCN(C)CC4)cc3)nc2n1-c1ccc2c(n1)[C@@](O)(CC)CC2 | mouse | plasma | 60 mg/kg | – | 98 |
| Oc1ccc([C@@H]2Oc3ccc(O)cc3[C@@H]3CCC[C@@H]32)cc1 | male C57BL/6 mouse | plasma | 10 mg/kg | – | 14 |
| O=C1CCC(N2Cc3cc(C4CCN(Cc5ccccc5)CC4)ccc3C2=O)C(=O)N1 (centres unmarked) | male CD-1 mouse | plasma | 3 mg/kg | – | 63.8 |
| FC(F)(F)CN1CC(n2cc(Oc3ccn4nc(Cl)cc4n3)cn2)C1 | FVB mouse | blood | – | single dose | 46 |
| Cc1cc(-c2ccnc3[nH]cc(F)c23)cc(F)c1[C@@]1(O)[C@H](C)CN(C(=O)CN)C[C@@H]1C | male CD-1 mouse | plasma | 3 mg/kg | – | 30.7 |
| CCOC(=O)C1=C(CN2CCC[C@@H]2C(=O)Nc2ccc(B(O)O)cc2)NC(c2nccs2)=N[C@H]1c1ccc(F)cc1Br | CD-1 mouse | plasma | 10 mg/kg | – | 10.4 |
| Cc1cc(-c2ccnc3[nH]cc(F)c23)cc(F)c1[C@@]1(O)[C@H](C)CN(C2CCS(=O)(=O)CC2)C[C@@H]1C | male CD-1 mouse | plasma | 3 mg/kg | – | 37.7 |
| CN(C)C(=O)c1cc2cnc(Nc3ccc(-c4ccc5c(=O)cc(N6CCOCC6)oc5c4)cc3)nc2n1C1CCCC1.Cl | BALB/c mouse | plasma | 20 mg/kg | – | 29 |
| Cc1ccc(OCC(=O)N[C@@H](Cc2c[nH]c3ccccc23)C(=O)OC(C)C)cc1 | male Sprague-Dawley mouse | plasma | 20 mg/kg | – | 39 |
| COCC(=O)N1CCc2[nH]c3c(Cl)c(Cl)ccc3c2[C@@H]1C | C57BL/6 mouse | blood | 20 mg/kg | – | 12.5 |
| NCc1ccc(-c2nn(Cc3ccccc3)c3ccccc23)o1 | male CD-1 mouse | plasma | 10 mg/kg | – | 34 |
| Cc1nc2ccc(OCc3ccc(C(F)(F)F)cc3)cc2[nH]1 | male BALB/c mouse | plasma | 10 mg/kg | – | 35 |
| CC(C)[C@@H](CS(=O)(=O)C(C)C)N1C(=O)[C@@](C)(CC(=O)O)C[C@H](c2cccc(Cl)c2)[C@H]1c1ccc(Cl)cc1 | FVB mouse | plasma | 20 mg/kg | single dose | 16 |
